In ChEMBL document CHEMBL4396897, “Potent 5-Cyano-6-phenyl-pyrimidin-Based Derivatives Targeting DCN1-UBE2M Interaction” (J Med Chem, 2019):
Calls of active or inactive are those of the source. The calls are words filed in the database; no cut-off is given here.

Experiments:
[1] = target: T1, NEDD8-activating enzyme E1 catalytic subunit (Homo sapiens) (UniProt Q8TBC4); assay: Inhibition of NEDD8-activating enzyme E1C (unknown origin) assessed as effect on NEDD8/UBE2M complex formation at 10 to 20 uM pre-incubated for 10 mins followed by Mg-ATP addition after 60 mins by SDS-PAGE analysis
T1 sequence (whole entry): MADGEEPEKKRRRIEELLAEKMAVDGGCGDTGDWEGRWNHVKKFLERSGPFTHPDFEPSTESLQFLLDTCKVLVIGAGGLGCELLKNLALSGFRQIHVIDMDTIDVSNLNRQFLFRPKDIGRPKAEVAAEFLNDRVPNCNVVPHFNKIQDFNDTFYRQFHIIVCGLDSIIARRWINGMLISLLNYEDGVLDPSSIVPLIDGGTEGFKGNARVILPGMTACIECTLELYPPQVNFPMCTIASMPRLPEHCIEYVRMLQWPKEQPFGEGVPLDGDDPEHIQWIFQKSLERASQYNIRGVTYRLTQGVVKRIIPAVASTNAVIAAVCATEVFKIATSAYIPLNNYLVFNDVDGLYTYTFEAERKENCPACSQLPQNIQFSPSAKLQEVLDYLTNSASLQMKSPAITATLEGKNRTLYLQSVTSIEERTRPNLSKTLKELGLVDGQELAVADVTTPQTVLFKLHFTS
Outline: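 Cell-free NEDD8~UBE2M formation: NEDD8 E1 mixed with NEDD8, UBE2M and compound (10 and 20µM reference inhibitor, or 1, 10 and 100µM test compound) in reaction buffer, 10 min at room temperature. Started with Mg-ATP, incubated 60 min at 37°C, then 1mM DTT and non-reducing loading buffer added. Resolved on 12% SDS-PAGE.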

[2] = target: T2, DCN1-like protein 1/NEDD8-conjugating enzyme Ubc12 (Homo sapiens) (UniProt Q96GG9+P61081); assay: Inhibition of DCN1-UBE2M protein-protein interaction in human NCI-H1975 cells assessed as increase in HO-1 accumulation at 3 uM incubated for 24 hrs by Western blot analysis; format: cell-based
Outline: (§1)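 H1975 and PC9 cells seeded at 1×10⁶ cells, incubated overnight, then treated 24h with compound (0, 0.3, 1, 10 and 20 μM in methods; 3 μM also listed in text). Lysates cleared at 12,000×g, 20 min, 4°C, protein by BCA, SDS–PAGE, nitrocellulose, primary antibodies overnight at 4°C, HRP secondary, ECL. Densitometry normalised to GAPDH; three experiments.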

[3] = target: T2, DCN1-like protein 1/NEDD8-conjugating enzyme Ubc12 (Homo sapiens); assay: Inhibition of DCN1-UBE2M protein-protein interaction in human NCI-H1975 cells assessed as increase in NRF2 accumulation at 3 uM incubated for 24 hrs by Western blot analysis; format: cell-based; outline: as §1
[4] = target: T2, DCN1-like protein 1/NEDD8-conjugating enzyme Ubc12 (Homo sapiens); assay: Inhibition of DCN1-UBE2M protein-protein interaction in human PC9 cells assessed as increase in NQO1 accumulation at 3 uM incubated for 24 hrs by Western blot analysis; format: cell-based; outline: as §1
[5] = target: T2, DCN1-like protein 1/NEDD8-conjugating enzyme Ubc12 (Homo sapiens); assay: Inhibition of DCN1-UBE2M protein-protein interaction in human PC9 cells assessed as increase in HO-1 accumulation at 3 uM incubated for 24 hrs by Western blot analysis; format: cell-based; outline: as §1
[6] = target: T2, DCN1-like protein 1/NEDD8-conjugating enzyme Ubc12 (Homo sapiens); assay: Inhibition of DCN1-UBE2M protein-protein interaction in human NCI-H1975 cells assessed as increase in NQO1 accumulation at 3 uM incubated for 24 hrs by Western blot analysis; format: cell-based; outline: as §1
[7] = target: T2, DCN1-like protein 1/NEDD8-conjugating enzyme Ubc12 (Homo sapiens); assay: Inhibition of DCN1-UBE2M protein-protein interaction in human PC9 cells assessed as increase in NRF2 accumulation at 3 uM incubated for 24 hrs by Western blot analysis; format: cell-based; outline: as §1

T2 sequence (P61081 whole entry, looked up): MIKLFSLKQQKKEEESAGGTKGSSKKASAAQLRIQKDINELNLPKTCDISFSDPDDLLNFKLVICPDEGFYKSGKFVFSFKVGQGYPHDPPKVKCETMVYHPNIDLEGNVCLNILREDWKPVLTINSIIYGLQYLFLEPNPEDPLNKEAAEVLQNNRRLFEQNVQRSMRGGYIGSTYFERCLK
T2 sequence (Q96GG9 whole entry, looked up): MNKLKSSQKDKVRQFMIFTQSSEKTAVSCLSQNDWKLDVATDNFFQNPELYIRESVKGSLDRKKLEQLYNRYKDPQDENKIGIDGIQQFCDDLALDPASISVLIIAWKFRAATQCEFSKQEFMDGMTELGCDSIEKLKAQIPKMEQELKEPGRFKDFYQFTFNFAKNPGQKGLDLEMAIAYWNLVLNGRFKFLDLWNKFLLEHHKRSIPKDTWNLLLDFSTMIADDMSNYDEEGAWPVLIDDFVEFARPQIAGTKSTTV

- inhibition [1]: Active
- inhibition [2]: Active
- inhibition [3]: Active
- inhibition [4]: Active
- inhibition [5]: Active
- inhibition [6]: Active
- inhibition [7]: Active
SMILES: NS(=O)(=O)OC[C@@H]1C[C@@H](n2ccc3c(N[C@H]4CCc5ccccc54)ncnc32)C[C@@H]1O
